Laboratory results taken from publication PMC6843717 (ACS Omega, 2019).
Values joined by “and” are separate entries in the source; they are usually repeats but may differ in a detail not shown here. Identical values can stand only once. Marks after values point to notes of the source that are not given here. Blank lines part the entries; values can stand above or below the molecule they belong to.

Key:
[1] = Tissue distribution after single IP or PO dose; assay type: in vivo, BALB/c mice; conditions: for MRT inf / Vd/F / concentration at 30 min / half-life / k el / tissue uptake / Tmax: 10 mg/kg; for Tmax / AUC0–t / Cl/F: mean ± SEM
Summary of the method: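 Same single 10 mg/kg IP or PO dosing in female BALB/c mice. Liver, heart, spleen, kidneys and lungs taken at 0.17, 0.5, 1 and 3 h (n = 5), saline-flushed and snap-frozen. Tissue homogenized 1:4 w/v in pH 7.4 saline, liquid–liquid extracted with internal standard, quantified by SFC-MS/MS. Localization index = tissue %ID/g over plasma %ID/mL; mean ± SEM.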

[2] = Plasma pharmacokinetics after single IP or PO dose; assay type: in vivo, Balb/c mice
Summary of the method: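 Female BALB/c mice, 4–5 weeks old, acclimated 1 week. Single 10 mg/kg dose (0.1 mL in 12.5% ethanol/12.5% cremophor/75% PBS, pH 7.4), IP or oral gavage. Five mice per time point (0.08–12 h) bled by cardiac puncture into citrate. Plasma protein-precipitated and analysed by SFC-MS/MS (ESI+, m/z 339.1→179.9). λz by terminal log-linear regression; relative bioavailability PO vs IP.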

[3] = MBQ-167 distribution in mouse mammary tumors; assay type: in vivo, SCID mice; conditions: 2.5 mg/kg BW 24 h prior to sacrifice, 3-month multiple low-dose regimen
Summary of the method: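 Female SCID mice, 4 weeks old, received 2 × 10^6 GFP-tagged MDA-MB-468 cells into the mammary fat pad. After 1 week, vehicle or 2.5 mg/kg ip was given three times weekly for 3 months. Twenty-four hours after the last dose, five mice per arm got 10 mg/kg 30 min before sacrifice. Tumours were saline-flushed, snap-frozen, homogenized, extracted and quantified by SFC-MS/MS (n = 5).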

[4] = Stability of MBQ-167 in mouse plasma; assay type: physicochemical; conditions: for postpreparative stability RE%: 8 h; for short term stability RE%: 4 h at benchtop; for freeze–thaw stability RE% / long term stability RE%: −80 °C; for freeze–thaw stability RE%: 3 cycles 24 h
Summary of the method: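 Spiked mouse plasma QCs (calibration 1.5–1000 ng/mL) quantified by SFC-MS/MS after protein precipitation; RE% against nominal. Short-term: 2.5 and 950 ng/mL, 4 h at room temperature. Postpreparative: three QC levels (2.5, 450, 950 ng/mL) held at 4 °C. Long-term: −80 °C for 15 and 134 days. Freeze–thaw: three 24 h cycles at −80 °C.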

[5] = system: HER2-type mammary fat pad tumor; conditions: 10 mg/kg BW; immunocompromised mice; cited from earlier work
[6] = Stability of MBQ-167 in mouse liver; assay type: physicochemical; conditions: for postpreparative stability RE% / short term stability RE% / freeze–thaw stability RE% / long term stability RE%: liver; for postpreparative stability RE%: 8 h; for short term stability RE%: 3 h in an ice bucket; for freeze–thaw stability RE% / long term stability RE%: −80 °C; for freeze–thaw stability RE%: 3 cycles 24 h; for long term stability RE%: 90 days
Summary of the method: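 Spiked mouse tissue QCs (calibration 10–1000 ng/mL) quantified by SFC-MS/MS; RE% against nominal. Short-term: 15 and 950 ng/mL, 3 h in an ice bucket. Postpreparative: 15, 450 and 950 ng/mL, 8 h at 4 °C. Long-term: −80 °C for 90 days. Freeze–thaw: three 24 h cycles at −80 °C.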

[7] = system: Cdc42; conditions: read-out: IC50 for Cdc42 activation; cited from earlier work
[8] = reported for other anticancer drugs; cited from earlier work
[9] = female, BALB/c, mouse, heart, ip
[10] = female, BALB/c, mouse, heart, po
[11] = female, BALB/c, mouse, kidneys, ip
[12] = female, BALB/c, mouse, kidneys, po
[13] = female, BALB/c, mouse, liver, ip
[14] = female, BALB/c, mouse, liver, po
[15] = female, BALB/c, mouse, lungs, ip
[16] = female, BALB/c, mouse, lungs, po
[17] = female, BALB/c, mouse, spleen, ip
[18] = female, BALB/c, mouse, spleen, po
[19] = female, BALB/c, mouse, plasma, ip, 10 mg/kg
[20] = female, BALB/c, mouse, plasma, po, 10 mg/kg
[21] = plasma, intraperitoneal 10 mg/kg, mean ± SEM

detection of MBQ-167 in tumor [3]: not detected
stability in plasma (±15% RSD, RE) ([4]; incubation at ambient temperature for four hours): stable
freeze–thaw stability ([4]; plasma, three freeze–thaw cycles lasting 24 h): stable
stability in tissues ([6]; incubation in an ice bucket for 3 h): stable
freeze–thaw stability ([6]; tissues, three freeze–thaw cycles lasting 24 h): stable
SMILES: CCn1c2ccccc2c2cc(-n3nncc3-c3ccccc3)ccc21 [MBQ-167]

SMILES: CCn1c2ccccc2c2cc(Nc3ccnc(NCCCN4CCOCC4)n3)ccc21 [EHop-016]
bioavailability (F) [8]: 40%
